According to publication PMC6986167 (Pharmacogenomics and Personalized Medicine, 2020):
Several values for one entry are separate records, joined by “and”; a condition that tells them apart may be missing. Equal values may be shown once. Read-outs that look alike come from different tables or passages of the source. Each block holds one compound with its values, some of them ahead of it.

Assays:
[1] = Minimal equilibrium rivaroxaban concentration in blood plasma by HPLC-MS; format: in vivo, patients
Procedure, shortened: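 Plasma thawed at room temperature, protein-precipitated with methanol plus 0.1% hydrogen chloride 9:1, vortexed, left 10 min, spun 9000 RCF 10 min. C18 column at 40°C, isocratic ammonium acetate/formic acid, water:acetonitrile 70:30. Validated 5–1000 ng/mL. Genotypes by real-time PCR on EDTA blood.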

[2] = data from the centers; cited from earlier work
[3] = AF patients, p = 0.02, cited from earlier work
[4] = carriership of low function allelic variants, patients on clopidogrel; cited from earlier work
[5] = system: platelets (ADP-activated, P2Y12 Reactivity Units)

Rivaroxaban concentration, M ([1]; ABCB1 3435 C>T CT+TT, N=73): 80.6
Rivaroxaban concentration, M ([1]; ABCB1 rs4148738 CC, N=19): 78.8
Rivaroxaban concentration, M ([1]; ABCB1 rs4148738 CT+TT, N=84): 78.9
Rivaroxaban concentration, M ([1]; CYP2C19*2 GA+AA, N=31): 86.2
Rivaroxaban concentration, M ([1]; CYP2C19*2 GG, N=72): 75.7
Rivaroxaban concentration, M ([1]; CYP3A5*3 AG+AA, N=19): 69.7
Rivaroxaban concentration, M ([1]; CYP3A5*3 GG, N=84): 81.6
rivaroxaban concentration ([1]; patients with HAS-BLED 3–9): 92.3 ± 64.9
rivaroxaban concentration ([1]; patients with HAS-BLED <3): 67.2 ± 47.4
SMILES: O=C(NC[C@H]1CN(c2ccc(N3CCOCC3=O)cc2)C(=O)O1)c1ccc(Cl)s1 [Rivaroxaban]
average level of plasma concentration of rivaroxaban [2]: 40 ng/mL
patients beyond the therapeutic range [2]: ~40%
variation of plasma concentration of rivaroxaban [2]: 15 fold
equilibrium rivaroxaban concentration ([3]; first value of bleeding comparison): 48±30
equilibrium rivaroxaban concentration ([3]; second value of bleeding comparison): 34 ± 26

SMILES: COC(=O)[C@H](c1ccccc1Cl)N1CCc2sccc2C1 [clopidogrel]
increase of risk of major adverse cardiovascular events (MACE) [4]: 1.5 fold
increase of risk of stent thrombosis [4]: 2.8 fold
Platelet reactivity units (PRU), M ([5]; ABCB1 3435 C>T CC, N=30): 136.8 PRU
Platelet inhibition rate (%), M ([5]; ABCB1 3435 C>T CC, N=30, ACS+AF patients on clopidogrel and rivaroxaban): 29.8%
Platelet inhibition rate (%), M ([5]; ABCB1 3435 C>T CT+TT, N=73): 30.9%
Platelet reactivity units (PRU), M ([5]; ABCB1 3435 C>T CT+TT, N=73): 135.5 PRU
Platelet reactivity units (PRU), M ([5]; ABCB1 rs4148738 CC (non-carriers of T), N=19): 113.3 ± 57.1 PRU and 113.3 PRU
Platelet inhibition rate (%), M ([5]; ABCB1 rs4148738 CC, N=19): 34.5%
Platelet reactivity units (PRU), M ([5]; ABCB1 rs4148738 CT+TT (T carriers), N=84): 141.0 ± 62.3 PRU and 141.0 PRU
Platelet inhibition rate (%), M ([5]; ABCB1 rs4148738 CT+TT, N=84): 29.7%
Platelet inhibition rate (%), M ([5]; CYP2C19*2 GA+AA, N=31): 28.6%
Platelet reactivity units (PRU), M ([5]; CYP2C19*2 GA+AA, N=31): 145.2 PRU
Platelet inhibition rate (%), M ([5]; CYP2C19*2 GG, N=72): 31.4%
Platelet reactivity units (PRU), M ([5]; CYP2C19*2 GG, N=72): 131.9 PRU
Platelet inhibition rate (%), M ([5]; CYP3A5*3 AG+AA, N=19): 30.4%
Platelet reactivity units (PRU), M ([5]; CYP3A5*3 AG+AA, N=19): 139.8 PRU
Platelet inhibition rate (%), M ([5]; CYP3A5*3 GG, N=84): 30.6%
Platelet reactivity units (PRU), M ([5]; CYP3A5*3 GG, N=84): 135.0 PRU
platelet inhibition level ([5]; patients with in-hospital death): 63.3%
platelet inhibition level ([5]; patients without in-hospital death): 29.6%
